Calls of active or inactive are those of the source. The calls are words filed in the database; no cut-off is given here.
Assays:
[1] = tested on: NSCLC; assay: Growth inhibition of human NSCLC cells after 48 hrs; format: functional
[2] = Growth inhibition of human melanoma cells after 48 hrs; format: functional; conditions: Melanoma cell; for CC50: read-out: LC50 (the source's name)
[3] = Growth inhibition of human leukemia cells after 48 hrs; format: functional; conditions: Leukemia cell; for CC50: read-out: LC50 (the source's name)
[4] = Growth inhibition of human colon cancer cells after 48 hrs; format: functional; conditions: Cancer cell lines; for CC50: read-out: LC50 (the source's name)
[5] = Growth inhibition of human prostate cancer cells after 48 hrs; format: functional; conditions: Cancer cell lines; for CC50: read-out: LC50 (the source's name)
[6] = tested on: MCF7; assay: Antiproliferative activity against human MCF7 cells assessed as increase in tumor suppressor p53 expression at 5 uM after 20 hrs by Western blotting; format: functional
Procedure, shortened: (§1)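 MCF-7 cells in RPMI 1640 with 10% FBS and 2 mM L-glutamine at 37°C, 5% CO2, plated at 2×10^4 cells/cm2. Compound added 24 h later to 5 μM (DMSO vehicle in controls) for 20 h. Lysed in HEPES pH 7.5 buffer with DTT, EDTA, CHAPS, Triton X-100 and protease inhibitors, then freeze-thawed twice. SDS-PAGE at 80 μg protein/lane and immunoblotting for total and phospho ERK1/2 and Akt, p53 and p21, with β-actin. Densitometry used for quantitation.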

[7] = Growth inhibition of human renal cancer cells after 48 hrs; format: functional; conditions: Cancer cell lines; for CC50: read-out: LC50 (the source's name)
[8] = Growth inhibition of human Ovarian cancer cells after 48 hrs; format: functional; conditions: Cancer cell lines; for CC50: read-out: LC50 (the source's name)
[9] = Growth inhibition of human breast cancer cells after 48 hrs; format: functional; conditions: Cancer cell lines; for CC50: read-out: LC50 (the source's name)
[10] = Growth inhibition of human CNS cancer cells after 48 hrs; format: functional; conditions: Cancer cell lines; for CC50: read-out: LC50 (the source's name)
[11] = target: RAC-alpha serine/threonine-protein kinase (Homo sapiens) (UniProt P31749); assay: Inhibition of AKT phosphorylation in human MCF7 cells assessed as p-AKT level at 5 uM after 20 hrs by Western blotting; format: cell-based; procedure, shortened: as §1
RAC-alpha serine/threonine-protein kinase (Homo sapiens), sequence (P31749 whole entry): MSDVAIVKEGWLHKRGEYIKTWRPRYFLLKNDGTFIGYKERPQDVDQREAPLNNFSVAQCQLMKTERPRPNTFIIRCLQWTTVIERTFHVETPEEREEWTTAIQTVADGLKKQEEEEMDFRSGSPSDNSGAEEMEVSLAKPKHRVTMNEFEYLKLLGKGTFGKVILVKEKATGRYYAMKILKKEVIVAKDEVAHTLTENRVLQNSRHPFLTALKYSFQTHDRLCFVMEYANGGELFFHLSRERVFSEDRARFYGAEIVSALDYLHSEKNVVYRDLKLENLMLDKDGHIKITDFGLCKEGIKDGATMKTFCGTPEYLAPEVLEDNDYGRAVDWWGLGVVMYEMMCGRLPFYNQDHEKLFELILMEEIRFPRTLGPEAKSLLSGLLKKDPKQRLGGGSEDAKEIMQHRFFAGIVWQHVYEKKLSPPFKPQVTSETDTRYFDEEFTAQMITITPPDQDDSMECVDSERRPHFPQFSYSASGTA

[12] = tested on: MCF7; assay: Cell cycle arrest in human MCF7 cells assessed as accumulation at subG1 phase at 200 nM after 24 to 48 hrs; format: functional, cell-based
Procedure, shortened: (§2)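 MCF-7 cells plated at 2×10^4 cells/cm2 and exposed to 200 nM compound for 24 and 48 h; DMSO-treated controls. Cells detached with trypsin/EDTA and washed in PBS. Stained 30 min at room temperature in the dark with 50 μg/mL propidium iodide, 10 μg/mL RNase, 0.01% NP-40 and 0.1% sodium citrate. DNA content read by flow cytometry. Means ± s.e.m. of three determinations.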

[13] = tested on: MCF7; assay: Antiproliferative activity against human MCF7 cells assessed as increase in tumor suppressor p21 expression at 5 uM after 20 hrs by Western blotting; format: functional; conditions: in the assay text read “24 hrs” for “20 hrs”
[14] = tested on: MCF7; assay: Cell cycle arrest in human MCF7 cells assessed as accumulation at G2/M phase at 200 nM after 24 to 48 hrs; format: functional, cell-based; procedure, shortened: as §2
[15] = tested on: MCF7; assay: Growth inhibition of human MCF7 cells at 200 nM after 48 hrs by trypan blue exclusion cell counting
[16] = tested on: MCF7; assay: Induction of apoptosis in human MCF7 cells assessed as Bax accumulation by immunofluorescence microscopy; format: functional, cell-based
Procedure, shortened: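 MCF-7 cells seeded on glass coverslips at 1×10^4 cells/cm2 and treated with 5 μM for 24 h. Fixed in 3% paraformaldehyde, washed in glycine and permeabilized in ice-cold 70% ethanol. Stained with mouse anti-Bax for 1 h at room temperature, then FITC anti-mouse IgG, with propidium iodide as nuclear counterstain. Imaged by confocal microscopy with excitation at 488 and 568 nm. Three experiments.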

Structure (SMILES)	GI50 [1] [µM]	LC50 [1] [µM]	GI50 [2] [µM]	CC50 [2] [µM]	GI50 [3] [µM]	CC50 [3] [µM]	GI50 [4] [µM]	CC50 [4] [µM]	GI50 [5] [µM]	CC50 [5] [µM]	GI50 [7] [µM]	CC50 [7] [µM]	GI50 [8] [µM]	CC50 [8] [µM]	GI50 [9] [µM]	CC50 [9] [µM]	GI50 [10] [µM]	CC50 [10] [µM]	also measured
COc1cc2c(cc1C)N(C)C(=O)/C2=C/c1c(Cl)[nH]c2ccccc12	0.58	57.5	0.71	51.3	0.26	69.2	0.37	46.8	0.32	69.2	0.62	56.2	0.6	61.7	0.3	57.5	0.32	47.9	Activity [6]: Active
CN(C)c1ccc2[nH]c(Cl)c(/C=C3/C(=O)N(C)c4ccc(O)cc43)c2c1	6.61	85.1	4.57	66.1	16.6		4.9	61.7	12.9		4.37	87.1	8.32	95.5	3.8		6.03	85.1	TGI [1]: 46.8 µM; TGI [2]: 26.3 µM; TGI [4]: 20.9 µM; TGI [7]: 31.6 µM; TGI [8]: 55 µM; TGI [9]: 30.9 µM; TGI [10]: 33.9 µM
COc1cc2c(/C=C3/C(=O)N(C)c4ccc(O)cc43)c(Cl)n(C)c2cc1C	0.22	42.7	0.11	33.1	0.05	19.9	0.07	26.9	0.1	24	0.11	36.3	0.26	47.9	0.06	40.7	0.04	29.5	
COc1cc2c(/C=C3/C(=O)Nc4cc(Cl)ccc43)c(Cl)[nH]c2cc1C	0.43	52.5	0.23	35.5	0.14	58.9	0.17	25.7	0.22	41.7	0.23	46.8	0.28	49	0.15	39.8	0.12	41.7	
COc1cc2c(cc1C)NC(=O)/C2=C/c1c[nH]c2ccccc12	13.5	89.1	13.2	81.3	8.71		8.13	95.5	13.8	91.2	11.5	85.1	12.6	97.7	11.8	91.2	10	95.5	TGI [1]: 43.6 µM; TGI [2]: 37.1 µM; TGI [3]: 55 µM; TGI [4]: 52.5 µM; TGI [5]: 36.3 µM; TGI [7]: 38 µM; TGI [8]: 45.7 µM; TGI [9]: 40.7 µM; TGI [10]: 33.9 µM
COc1cc2c(/C=C3/C(=O)N(C)c4ccccc43)c(Cl)n(C)c2cc1C	0.58		0.34	69.2	0.25	46.8	0.2	72.4	0.39	66.1	0.33	79.4	0.38	95.5	0.28	95.5	0.2	74.1	
COc1ccc2c(c1)/C(=C\c1c(Cl)[nH]c3ccc(N(C)C)cc13)C(=O)N2	3.02	58.9	3.55	44.7	1.62	72.4	1.55	30.2	2.88	50.1	3.02	52.5	3.39	50.1	1.15	55	2.09	32.4	
COc1cc2c(/C=C3/C(=O)Nc4cc(Cl)ccc43)c(Cl)n(C)c2cc1C	0.07	93.3	0.02	50.1	0.02	39.8	0.02	25.1	0.02	21.4	0.04	70.8	0.03	52.5	0.05	72.4	0.02	23.4	Activity [11]: Active; Activity [12]: Active; Activity [13]: 90%; TGI [5]: 3.02 µM; Activity [14]: Active; Activity [6]: Active; fold change (FC) ([6]; in the assay text read “after 24 hrs” for “after 20 hrs”): 3; Activity [15]: Active; Activity [16]: Active
COc1cc2c(/C=C3/C(=O)Nc4ccc(N(C)C)cc43)c(Cl)n(C)c2cc1C	18.2		10.2	93.3	10	87.1	12.3		20.4		11.2		10.5	91.2	6.92		10.7		
CN(C)c1ccc2[nH]c(Cl)c(/C=C3/C(=O)Nc4ccc(Cl)cc43)c2c1	2.57	46.8	2.69	37.1	1.62	91.2	2.09	22.9	2.45	46.8	1.78	29.5	3.31	41.7	1.32	55	1.58	18.2	

Reference: ChEMBL document CHEMBL1212917, “Substituted E-3-(3-indolylmethylene)-1,3-dihydroindol-2-ones with antitumor activity. In depth study of the effect on growth of breast cancer cells” (2010)
